# IMP-1 inh: inhibitors of Pseudomonas aeruginosa IMP-1 metallo-beta-lactamase; purified IMP-1, nitrocefin hydrolysis, epi-absorbance fluorescence; inhibition, % at 5.6 µM; 0.45% of 290,000 active; AID 1556;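 active = inhibition above the mean plus 3 SD of all compounds in the same screening run, cut at about 4.5% in these data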;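 note: 0% = IMP-1 with DMSO and 100% = DMSO wells lacking enzyme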
#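 System – purified recombinant IMP-1 beta-lactamase · Input – IMP-1 dispensed at 0.2 nM · Timing – 15 min preincubation plus 25 min reaction at 25 °C · Signal – Epi-absorbance fluorescence, 480 nm excitation, 530 nm emission · Measure – percent IMP-1 inhibition derived from blank-referenced optical density · Controls – Enzyme-plus-DMSO low control, enzyme-free DMSO high control · Replication – singlicate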
# RAD54 inh: blocks human RAD54 Holliday junction branch migration. Q92698. FAM/BHQ fluorescence. inhibition, % at 10.4 µM. 0.14% of 360,000 active;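 active = mean normalized replicate activity at least 40 and at least half of replicates scoring 40 or more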;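 note: 0% = median of neutral control wells and 100% = median of positive control wells; inhibitors cause a drop in the FAM fluorescence signal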
# Target sequence (Q92698 whole entry, looked up): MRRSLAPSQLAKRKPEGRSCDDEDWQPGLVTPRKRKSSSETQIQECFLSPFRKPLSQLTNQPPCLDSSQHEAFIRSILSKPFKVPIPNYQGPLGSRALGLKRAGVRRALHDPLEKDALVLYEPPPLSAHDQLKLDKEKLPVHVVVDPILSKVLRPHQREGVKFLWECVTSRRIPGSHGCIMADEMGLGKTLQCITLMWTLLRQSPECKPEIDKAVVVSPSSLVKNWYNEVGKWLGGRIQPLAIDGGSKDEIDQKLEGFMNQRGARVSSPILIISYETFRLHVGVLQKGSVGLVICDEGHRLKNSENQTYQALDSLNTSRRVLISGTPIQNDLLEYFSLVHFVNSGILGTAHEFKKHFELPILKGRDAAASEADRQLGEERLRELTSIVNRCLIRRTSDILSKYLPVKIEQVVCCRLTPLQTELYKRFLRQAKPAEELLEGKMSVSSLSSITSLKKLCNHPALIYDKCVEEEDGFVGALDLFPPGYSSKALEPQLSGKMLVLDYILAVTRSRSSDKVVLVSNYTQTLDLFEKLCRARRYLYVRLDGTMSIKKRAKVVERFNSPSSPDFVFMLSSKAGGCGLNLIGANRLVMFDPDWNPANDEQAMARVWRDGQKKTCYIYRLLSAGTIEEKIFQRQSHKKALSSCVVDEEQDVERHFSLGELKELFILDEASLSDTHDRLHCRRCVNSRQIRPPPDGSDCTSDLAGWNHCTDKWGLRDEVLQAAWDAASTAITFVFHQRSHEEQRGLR
# VIM-2 inhibitor: blocks Pseudomonas aeruginosa VIM-2 metallo-beta-lactamase; purified VIM-2, nitrocefin hydrolysis, epi-absorbance fluorescence; inhibition, % at 5.6 µM; 0.89% of 290,000 active; AID 1527;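 active = inhibition above the mean of all tested compounds plus 3 SD, cutoff set per screening run, cut at about 7.5% in these data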;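 note: red hydrolysis product quenches plate fluorescence so inhibitors raise well fluorescence; 0% = enzyme with DMSO and 100% = DMSO without enzyme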
# DNA FID counter: displaces DNA intercalator in HCV helicase counter-screen. inhibition, % at 7.9 µM. DNA fluorescent intercalator displacement, fluorescence. 0.17% of 290,000 active; in the data active = inhibition above about 37%;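 note: 0% = vehicle and 100% = reference compound; higher means more ethidium bromide displaced from hairpin DNA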
# PvdQ inh: P. aeruginosa PvdQ acylase inhibition. purified PvdQ acylase, fluorescence plate reader. inhibition, % at 10 µM. 0.063% of 340,000 active. AID 488965; in the data active = inhibition above about 30%, passing the limit was not always enough;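 note: 0% = vehicle neutral wells and 100% = reference inhibitor wells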
# * = called active by the depositor; · = no result given; ! = not confirmed by another sample. This is a sample that favours compounds with a hit; in the whole collection about 1% have one here.
SMILES,IMP-1 inh,RAD54 inh,VIM-2 inhibitor,DNA FID counter,PvdQ inh
CO[C@@H]1CN(C)C(=O)c2ccc(NC(C)=O)cc2OC[C@@H](C)N(C(=O)c2ccc(F)cc2)C[C@@H]1C,·,-3.7,·,·,·
Cc1c(NC(=S)N/N=C/c2ccc(N(C)C)cc2)c(=O)n(-c2ccccc2)n1C,-0.9,·,1.3,-21.8,-8.9
C[C@@H]1CN([C@H](C)CO)S(=O)(=O)c2ccc(Br)cc2O[C@@H]1CN(C)CC1CC1,·,-4.6,·,·,·
CN1CCN(C(=O)c2ccc3c(Cl)c4c(nc3c2)CCCC4)CC1,0.8,-1.9,10.8*,4.6,4.7
CCNC(=O)COc1ccc2ccccc2c1,-1.9,-6.9,-1.4,-3.3,35.3*
O=C(NN1C(=O)C2C(c3ccccc3)C=CC(c3ccccc3)C2C1=O)c1cccc(Br)c1 (stereo not given),21.3*,·,2.8,-14.7,1.1
C=CCNC(=O)CSc1nnc(-c2ccccc2Cl)n1-c1c(C)n(C)n(-c2ccccc2)c1=O,-5.9,·,1.6,-24.6,-9.5
Clc1ccc2nc3c4ccccc4cnn3c2c1,-2.2,·,1.7,-12.8,33.3*
COc1ccc(S(=O)(=O)Nc2ccc3c(c2)CC(=O)N([C@H](C)CO)C[C@@H](C)[C@@H](CN(C)Cc2ccc(Cl)c(Cl)c2)O3)cc1,·,1.3,·,·,·
Cc1ccc(-c2c[n+](CC(=O)Nc3nc(-c4ccc(F)cc4)cs3)c3n2CCC3)cc1,-4.0,41.3,-6.2,44.4*,-10.6
O=C(Cc1cc(=O)[nH][nH]1)N/N=C/c1c(Cl)cccc1Cl,7.5*!,·,1.8,-15.8,3.3
CN(C)c1ccc(N=Nc2ccc(S(N)(=O)=O)cc2)cc1,9.1*,-2.8,-2.9,1.9,-6.9
O=c1c2ccccc2nc2ccc(NCc3ccco3)nn12,1.3,0.2,0.9,-1.5,-9.4
Cc1noc(C)c1S(=O)(=O)Nc1ccc2c(c1)C(=O)N([C@@H](C)CO)C[C@H](C)[C@@H](CN(C)C(=O)c1ccncc1)OCCCC[C@H](C)O2,·,-3.0,·,·,·
COc1cccc(NC(=O)Cn2c3ccc(F)cc3c3nc4n(c(=O)c32)CCCS4)c1,6.5*,-12.4,1.2,-10.9,-13.5
COC(=O)[C@H]1[C@H](CO)[C@H]2Cn3c(ccc(-c4cccc(F)c4)c3=O)[C@H]2N1S(C)(=O)=O,·,5.0,·,·,·
CCn1c2nc(SCCN3CCOCC3)nnc2c2cc(C)cc(C)c21,-3.5,17.3,12.1*,-25.8,-1.7
O=C(Cc1ccc(-n2c(=O)c3ccccc3n(Cc3ccccc3Cl)c2=O)cc1)NCC1CCCO1 (stereo not given),4.8*,·,-0.6,-27.8,-2.9
C[C@H]1CN([C@@H](C)CO)C(=O)c2cc(NS(=O)(=O)c3cn(C)cn3)ccc2O[C@@H]1CN(C)Cc1ccncc1,·,6.2,·,·,·
CN(C)CCNc1ncnc2oc(-c3ccccc3)c(-c3ccccc3)c12,-2.8,38.3,-1.2,15.3,-19.0
CC(C)C(NC(=O)c1ccc(C(C)(C)C)cc1)C(=O)NCCc1ccccn1 (stereo not given),0.5,-6.4,1.4,-29.3,0.0
CCN1[C@@H]2c3ccc(-c4ccccc4F)c(=O)n3C[C@H]1[C@H](CO)[C@H]2C(=O)NCCOC,·,-9.5,·,·,·
CN1C(=O)c2cccc3c(S(=O)(=O)Nc4ccc(O)c(C(=O)O)c4)ccc1c23,1.8,20.7,11.6*,-20.5,1.6
CC(C)CCNC(=O)c1cccc(Cl)c1,-2.0,-13.6,-1.6,0.1,39.2*
Cc1ccc(N=Cc2c(C)[nH]n(-c3nc4ccccc4[nH]3)c2=O)cc1,5.0*,-3.4,-1.4,-1.3,5.6
SMILES,IMP-1 inh,RAD54 inh,VIM-2 inhibitor,DNA FID counter,PvdQ inh
Cc1cc(=O)[nH]c2ccccc12,-1.8,3.8,0.0,-0.2,-3.9
Cc1cc(N=Nc2ccc(C)c(N=Nc3cc(C)c(N)cc3N)c2)c(N)cc1N,-4.2,100.6*,-4.3,7.2,-11.9
C[C@H](CO)N1C[C@H](C)[C@H](CN(C)Cc2ccc(C(F)(F)F)cc2)Oc2ccc(NC(=O)NC3CCCCC3)cc2CC1=O,·,-1.7,·,·,·
COc1cccc(CNc2nc3cc(-c4ccc(C(=O)N5CCN(C)CC5)cc4)sc3c(=O)n2C)c1,·,17.9,·,·,·
Cc1ccc2ncccc2c1,·,-4.4,·,·,2.4
O=C(CCCn1c(=O)c2cccn2c2cccnc21)NCc1cccc(Br)c1,7.2*,-7.6,4.2,-28.6,-1.1
Cc1cc(=O)oc2c3c(cc(OCC(=O)N[C@@H](C)C(=O)O)c12)OC(C)(C)CC3,-3.8,-4.6,8.5*,-38.4,1.5
Cc1nc(N2CCN(C(=O)c3ccco3)CC2)c2c3c(sc2n1)CCCC3,-0.2,1.0,1.6,-35.3,-2.7
O=C(O[C@@H]1OC2COC(=O)c3cc(O)c(O)c(O)c3-c3c(cc(O)c(O)c3O)C(=O)O[C@@H]([C@H]1O)[C@@H]2O)c1cc(O)c(O)c(O)c1,8.8*,5.8,-0.9,-11.6,-7.4
Cc1ccccc1OCCNc1cc(N2CC(C)NC(C)C2)ccc1[N+](=O)[O-] (stereo not given),-2.7,12.6,-2.9,38.9*,-4.9
COc1ccc(S(=O)(=O)Nc2ccc3c(c2)C(=O)N([C@H](C)CO)C[C@@H](C)[C@@H](CN(C)C(=O)NC(C)C)OCCCC[C@H](C)O3)cc1,·,6.8,·,·,·
COc1ccccc1C1=NOC(CN2C(=O)c3ccccc3S2(=O)=O)C1 (stereo not given),-3.7,·,7.7*,-14.5,2.3
O=[N+]([O-])c1ccc(/C=C/C2=NN(c3ccccc3)C(c3ccco3)C2)cc1 (stereo not given),0.9,-13.9,1.9,2.4,-0.8
Cc1ccc2nc(-c3ccc4c(c3)OCCO4)cn2c1,-2.9,-0.9,-1.5,-4.4,90.8*
COc1ccccc1N=C(C)C1=C(O)CSC1=O,5.6*,-5.6,-3.0,0.2,14.4
C[C@@H]1CN([C@@H](C)CO)C(=O)c2cc(NS(=O)(=O)c3cn(C)cn3)ccc2O[C@@H]1CN(C)Cc1ccc2c(c1)OCO2,·,4.7,·,·,·
O=C(NN1C(=O)C2C(c3ccccc3)C=CC(c3ccccc3)C2C1=O)c1ccccc1 (stereo not given),34.2*,·,1.9,-14.2,-1.6
O=C(OC(C(=O)O)C(OC(=O)c1ccccc1)C(=O)NCc1ccccc1)c1ccccc1 (stereo not given),6.4*,-5.4,1.0,-36.1,-2.0
O=C(NCCCN1CCCC1)c1ccc(CSCc2cccc(Cl)c2)o1,-3.3,-0.1,-3.0,10.7,6.8
COc1ccc(/C=N/Nc2cc(C)nc3ccc(Br)cc23)cc1,-1.6,118.6*,2.2,28.4,-4.6
COC(=O)Cn1c2ccc(Cl)cc2c2nc(C)sc21,-4.1,·,1.9,-3.5,-11.8
CC1(C)CC(NC(=O)COc2ccccc2Cl)CC(C)(C)N1,-4.9,-3.3,-3.9,5.6,2.8
Cc1ccc(C(C)C)cc1OCC(=O)NCCCn1ccnc1,·,-10.7,·,·,-19.8
CN(C)C(=O)C[C@@H]1CC[C@@H](NC(=O)C2CCOCC2)[C@H](CO)O1,·,-14.1,·,·,·

# Screening data as filed in PubChem BioAssay.
